The results in this text go back to PubChem BioAssay.

Test [1] in a line: inhibitors of TNFa-induced NFkB p65 translocation, primary screen, imaging, HUVEC, MLSMR starter and 10KST1 sets (AID 438).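 Also: compound added about 3h40 before a 20 min TNFalpha stimulation.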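 As to inhibition: signal is the nuclear over cytoplasmic p65 intensity ratio per well.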 As to conditions: HUVEC TNFa-induced p65 nuclear translocation; cell count: measured here: nuclei count (cytotoxicity indicator), at 2.08 µM; inhibition: at 2 µM, stronger effect = higher value, 0% TNFa-plus-vehicle, 100% no-TNFa wells.
Test [2] can be described thus: reduction of polyQ htt aggregates in cells – imaging, exon1htt(103Q)mCFP cells, high-content imaging, primary screen (AID 483;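 active = visual image review flags a hit and inhibition of aggregation exceeds 20%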;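 also: compound exposure lasted 3 days before fixation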;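 as to nuclei count: percent of the per-plate median nuclei count of sample wells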). The following applies: exon1htt(103Q)mCFP cell line, aggregate imaging, at 2 µM; inhibition of aggregation: stronger effect = higher value; nuclei count: measured here: cell count, toxicity.
The nature of test [3]: endothelial E-selectin expression blockers – imaging, HUVEC, immunofluorescence, MLSMR starter and 10KST1 sets, primary screen (AID 487;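 active = visually confirmed hit in the image check and inhibition above 20%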;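 as to inhibition: signal is fraction of cell area covered by stained E-selectin grains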;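 as to nuclei count: 100% = median nuclei count of all wells on the same plate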). As to conditions: HUVEC TNFalpha-induced E-selectin immunofluorescence imaging, at 2 µM; inhibition: stronger effect = higher value; nuclei count: measured here: cell number, toxicity.
Test [4] concerns the target Voltage-gated potassium channel subunit beta-2 (Rattus norvegicus) (UniProt P62483). Nature of the test: inhibitors of rat Kvbeta2 reductase activity – biochemical, NADPH fluorescence, primary screen (AID 622;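 active = fluorescence slope higher than the sample average by over 3 SD, cut at about -0.22 in these data, passing the limit was not always enough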;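 also: slope of raw intensity against log time taken from 70 to 1610 s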). The following applies: recombinant KvBeta, 4-cyanobenzaldehyde reduction, at 10 µM, stronger effect = higher value.
For test [5] the target is unchanged. Nature of the test: enhancers of rat Kvbeta2 NADPH turnover – biochemical, NADPH fluorescence, primary screen (AID 623;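 active = NADPH fluorescence slope more negative than the mean of all samples by about 3 SD, 99.7% confidence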;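 also: fluorescence intensity change per second fitted from 20 to 320 s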). The following applies: Recombinant KvBeta, NADPH fluorescence decrease slope, 10 min; at 10 µM; stronger effect = lower value.
Test [6] addresses Alpha-2C adrenergic receptor (Homo sapiens) (UniProt P18825). Kind of test: compounds altering alpha2C-coupled GIRK flux – cell-based, HEK293 alpha2C/GIRK1/2, thallium flux, primary screen (AID 624;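 active = fluorescence slope after compound addition differing from the mean of all screened samples at 99.7% confidence, in either direction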;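 also: slope of fluorescence ratio to pre-addition baseline per second over 15 to 24 s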). The following applies: thallium flux BTC fluorescence, at 10 µM, actives lie on both sides.
Test [7] can be described thus: inhibitors of larval lipid processing in zebrafish, primary screen, whole organism, PED6 fluorescence, gall bladder and intestine (AID 686;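 active = a full or partial loss of lipid-probe fluorescence in the fish gall bladder, intestine or both, judged by eye; inactive = no fluorescence loss, or compound toxic to the fish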;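 also: larvae 5 to 7 days old with five fish per well; signal comes from phospholipase A2 cleavage of quenched PED6 carried via bile; overnight exposure to compound and PED6 before scoring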). The following applies: Zebrafish larvae PED6 lipid processing, fluorescence scoring; screened at 20 µM (by protocol). The method in brief:
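system = live zebrafish larvae aged 5-7 days, whole organism | probe or stimulus = ingested quenched lipid PED6 at 100 nM | doses = 20 µM single dose | timing = overnight exposure | detection = fluorescence microscopy with visual scoring of gall bladder and intestine | read-out = visual per-well fluorescence inhibition score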

Test [8] in a line: blockers of RIG-like receptor reporter activation – cell-based, Sendai virus stimulus, luciferase, 10K MLSCN set, TLR/RLR signaling modifier project, primary screen (AID 602276;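 active = inhibition at or above 50% at 10 µM; inactive = inhibition below 50%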;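 also: firefly luciferase from ISG56 promoter only with Renilla not read in this screen; 0% = Sendai virus plus DMSO and 100% = medium plus DMSO without virus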). The following applies: HEK293 RL24 IRF3 luciferase reporter, at 10 µM, stronger effect = higher value.
Test [9] can be described thus: TLR3 IRF3 reporter activation blockers – cell-based, poly I:C stimulus, luciferase, 10K MLSCN set, primary screen (AID 602277;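 active = inhibition of the reporter signal at or above 50%; inactive = inhibition below 50%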). The following applies: HEK293-TLR3 RL24 IRF3 luciferase reporter, at 10 µM, stronger effect = higher value.

Active and inactive are the calls of the source.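 The calls were made as follows, unless noted: active = inhibition above 20% together with a positive visual image hit; inconclusive = visual image hit but inhibition not above 20%; inactive = no visual image hit.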

Chain of Alpha-2C adrenergic receptor (Homo sapiens) (P18825 whole entry, looked up): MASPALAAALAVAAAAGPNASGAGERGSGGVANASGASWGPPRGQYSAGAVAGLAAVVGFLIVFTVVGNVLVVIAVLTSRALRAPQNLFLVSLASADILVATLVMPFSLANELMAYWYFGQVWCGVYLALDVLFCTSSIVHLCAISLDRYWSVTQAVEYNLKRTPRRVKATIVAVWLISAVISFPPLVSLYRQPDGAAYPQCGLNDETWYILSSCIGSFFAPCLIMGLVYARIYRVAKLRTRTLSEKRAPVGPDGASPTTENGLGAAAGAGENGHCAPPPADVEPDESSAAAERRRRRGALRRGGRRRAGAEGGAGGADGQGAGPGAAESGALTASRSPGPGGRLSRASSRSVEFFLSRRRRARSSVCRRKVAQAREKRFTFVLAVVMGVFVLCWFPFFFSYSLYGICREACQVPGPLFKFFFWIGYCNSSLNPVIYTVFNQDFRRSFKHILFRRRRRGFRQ
Chain of Voltage-gated potassium channel subunit beta-2 (Rattus norvegicus) (P62483 whole entry, looked up): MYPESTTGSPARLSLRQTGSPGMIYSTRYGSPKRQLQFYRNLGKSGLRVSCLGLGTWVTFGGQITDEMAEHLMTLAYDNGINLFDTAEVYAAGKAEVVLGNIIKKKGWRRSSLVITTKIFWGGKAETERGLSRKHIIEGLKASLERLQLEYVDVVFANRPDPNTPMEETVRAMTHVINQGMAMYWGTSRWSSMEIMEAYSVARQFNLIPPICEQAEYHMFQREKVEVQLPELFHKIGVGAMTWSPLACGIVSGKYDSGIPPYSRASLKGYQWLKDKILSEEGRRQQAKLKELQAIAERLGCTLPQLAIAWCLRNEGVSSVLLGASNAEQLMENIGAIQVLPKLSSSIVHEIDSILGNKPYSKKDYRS

What is called inhibition is the drop in the measured response relative to a control, in per cent. As to `CN(C)C(=O)CSc1nnc2sc3ccccc3n12`, in [1], the cell count was 388. The inhibition is -9.2% (inactive) in test [1], -32.3% (inactive) in test [3], 15.9% (inactive) in test [8] and 23.7% (inactive) in test [9]. For the same compound, in test [2], the inhibition of aggregation is -15.4% (inactive). For the same compound, the nuclei count was determined as 105% in test [2] and 102% in [3]. Also, the fluorescence slope in test [4] is -0.438 (inactive). For the same compound, the NADPH fluorescence slope in [5] was -2.4e-05 (inactive). Moreover, in [6], the slope is 0.00511 (inactive). In addition, the call in test [7] was inactive.
For the compound `O=C(O)C1CCCCC1C(=O)Nc1ccccn1` (stereo not drawn), the cell count in test [1] is 475. The inhibition in test [1] was -7.1% (inactive); in test [3], 18.5% (inactive); in [8] it was 7.72% (inactive); in [9] it was 0.963% (inactive). Moreover, the inhibition of aggregation in [2] was -2.7% (inactive). The results for the nuclei count in test [2] and in test [3] were 109% and 83.2%, respectively. Besides, the fluorescence slope in [4] was -0.445 (inactive). For the same compound, the NADPH fluorescence slope in [5] is -5e-05 (inactive). Moreover, the slope in [6] is 0.00502 (inactive). Further, the result in test [7] was inactive.
As to `Cc1ccc(-c2nn(-c3ccccc3)cc2/C=C(\C#N)c2cccc(C#N)c2)o1`, the cell count in [1] was 264. Besides, the inhibition is -9.3% (inactive) in test [1], 3.9% (inactive) in test [3], 13.8% (inactive) in test [8] and 5.01% (inactive) in test [9]. In test [2], the inhibition of aggregation is -10% (inactive). For the same compound, the nuclei count was 97.5% in test [2] and 84.1% in test [3]. Besides, in test [4], the fluorescence slope is -0.273 (inactive). Moreover, in [5], the NADPH fluorescence slope is -2.6e-05 (inactive). The slope in test [6] is 0.0087 (active). The outcome in test [7] was inactive.
Turning to `Cc1ccc(S(=O)(=O)N2CCN(C(=O)CSc3nc4ccccc4c(=O)[nH]3)CC2)c(C)c1`, the cell count in [1] came out at 541. In addition, the inhibition in [1] was -30.9% (inactive); in test [3], -13.1% (inactive); in test [8], 8.86% (inactive); in test [9], 4.21% (inactive). Also, the inhibition of aggregation in test [2] is -12.7% (inactive). Also, the nuclei count was 113% in [2] and 130% in test [3]. The fluorescence slope in test [4] was -0.331 (inactive). For the same compound, in test [5], the NADPH fluorescence slope is 1.8e-05 (inactive). The slope in test [6] was 0.00493 (inactive). For the same compound, the outcome in [7] was inactive.
With `COC(=O)CSc1nnc(CSc2nc(C)cc(C)n2)n1Cc1ccco1`, the cell count in test [1] came out at 567. In addition, the inhibition in test [1] is 5.2% (inactive); in [3], -50.8% (inactive); in test [8], 1.21% (inactive); in test [9], 3.66% (inactive). Moreover, the inhibition of aggregation in test [2] was -0.5% (inactive). Moreover, the nuclei count in test [2] is 99.8%; in test [3], 135%. In addition, the fluorescence slope in test [4] is -0.404 (inactive). Also, the NADPH fluorescence slope in [5] was -2.4e-05 (inactive). For the same compound, the slope in test [6] is 0.00459 (inactive). For the same compound, in test [7], the result was inactive.
Take `CCN(CC(=O)Nc1ccc2c(c1)OCCO2)Cc1cc(=O)oc2cc(C)c(C)cc12`: the cell count in test [1] came to 337. Moreover, the inhibition in test [1] was -9.6% (inactive); in test [3] it was -2.6% (inactive); in test [8], 25.7% (inactive); in test [9] it was 16.9% (inactive). In test [2], the inhibition of aggregation was 8.8% (inactive). In addition, the nuclei count in [2] was determined as 96.4%; in [3], 119%. Moreover, the fluorescence slope in test [4] was -0.474 (inactive). In [5], the NADPH fluorescence slope was -3.1e-05 (inactive). Further, the slope in test [6] was 0.00545 (inactive). Also, the compound was classed as inactive in test [7].
On to `O=C(Nc1ccc2c(c1)OCCO2)C1CCN(C(=O)c2ccc(F)cc2)CC1`, for which the cell count in test [1] came out at 397. The inhibition was 4.1% (inactive) in test [1], -14% (inactive) in test [3], -6.3% (inactive) in test [8] and -44.3% (inactive) in [9]. Moreover, the inhibition of aggregation in [2] was -5.3% (inactive). The nuclei count worked out at 96.2% in test [2] and 117% in test [3]. In addition, in test [4], the fluorescence slope is -0.368 (inactive). Moreover, in test [5], the NADPH fluorescence slope was -7.6e-05 (inactive). Besides, in test [6], the slope is 0.00511 (inactive). In [7], the result was inactive.
Turning to `CCOC(=O)c1ccc(CNC(=O)C(Cc2c[nH]c3ccccc23)NC(C)=O)o1` (stereo not drawn), in test [1], the cell count was found to be 444. Also, the inhibition in test [1] is -0.3% (inactive); in test [3], -52.8% (inactive); in [8], 17% (inactive); in test [9] it was 29.3% (inactive). Further, the inhibition of aggregation in test [2] is -11.1% (inactive). Moreover, the nuclei count in [2] was found to be 122%; in [3], 167%. In test [4], the fluorescence slope was -0.369 (inactive). The NADPH fluorescence slope in test [5] was -4.9e-06 (inactive). Further, the slope in test [6] is 0.00652 (inactive). Further, in test [7], the compound was classed as inactive.
As to `Nc1ccc(S(=O)(=O)c2cccc(N)c2)cc1`, the cell count in [1] is 655. Further, the inhibition was -8.6% (inactive) in test [1], -2.1% (inactive) in test [3], 15.4% (inactive) in [8] and 15.8% (inactive) in test [9]. For the same compound, the inhibition of aggregation in test [2] was -8.8% (inactive). Besides, the results for the nuclei count in test [2] and in test [3] were 81.5% and 108%, respectively. The fluorescence slope in [4] is -0.435 (inactive). Moreover, the NADPH fluorescence slope in test [5] is -1.3e-05 (inactive). In addition, in test [6], the slope was 0.00439 (inactive). Moreover, the outcome in test [7] was inactive.
`COc1cccc(N2CCN(CC(=O)c3c[nH]c4ccc(OC)cc34)CC2C)c1` (stereo not drawn): in test [1], the cell count amounted to 508. The inhibition in test [1] was -6.7% (inactive); in test [3], -36.3% (inactive); in test [8] it was 12.4% (inactive); in test [9], 16% (inactive). Also, the inhibition of aggregation in test [2] was 6% (inactive). The nuclei count in test [2] is 85.4%; in test [3], 103%. Also, the fluorescence slope in test [4] was -0.368 (inactive). The NADPH fluorescence slope in [5] was -3.9e-05 (inactive). Besides, in test [6], the slope was 0.00529 (inactive). Also, the outcome in test [7] was inactive.
With `COc1ccc(-n2ncc3c(NCc4cccs4)ncnc32)cc1`, the cell count in test [1] came to 424. Further, the inhibition in test [1] was 3.9% (inactive); in test [3], -94.5% (inactive); in test [8] it was -24.5% (inactive); in test [9] it was -70.4% (inactive). Further, in test [2], the inhibition of aggregation was -20.1% (inactive). Further, the nuclei count was 98.4% in test [2] and 106% in test [3]. In addition, in test [4], the fluorescence slope was -0.36 (inactive). Also, the NADPH fluorescence slope in [5] is -2e-06 (inactive). In addition, the slope in test [6] was 0.00593 (inactive). In addition, the call in [7] was inactive.
Take `O=C(NCCCN1CCN(Cc2ccccc2)CC1)C1CCN(c2nnc(-n3cccc3)s2)CC1`: in [1], the cell count was found to be 336. In addition, the inhibition in [1] was -11.8% (inactive); in test [3], -119% (inactive); in [8], -19.7% (inactive); in [9], -72% (inactive). Further, in [2], the inhibition of aggregation was -22.5% (inactive). In addition, the nuclei count in test [2] was found to be 103%; in test [3] it was 126%. In test [4], the fluorescence slope was -0.393 (inactive). For the same compound, the NADPH fluorescence slope in [5] was -5e-05 (inactive). Also, the slope in test [6] is 0.00457 (inactive). In addition, the compound was called inactive in test [7].
Take `COc1ccc(OC)c(N(CC(=O)Nc2cccnc2)S(=O)(=O)c2ccc(OC)c(OC)c2)c1`: the cell count in test [1] turned out to be 722. Besides, the inhibition in test [1] was 7.9% (inactive); in test [3], -37.3% (inactive); in test [8], 18.6% (inactive); in test [9], 21.4% (inactive). Also, in test [2], the inhibition of aggregation is -6.2% (inactive). The nuclei count in [2] was found to be 97%; in [3] it was 94.1%. Further, the fluorescence slope in test [4] is -0.456 (inactive). Moreover, in [5], the NADPH fluorescence slope was -5.3e-05 (inactive). Besides, the slope in test [6] was 0.00497 (inactive). Moreover, the result in test [7] was inactive.
On to `COc1ccc(C(=O)Nc2ccc(Cl)c(Cl)c2)c(OC)n1`, for which the cell count in test [1] amounted to 799. Besides, the inhibition was -7.1% (inactive) in [1], -145% (inactive) in test [3], -13.7% (inactive) in test [8] and -67% (inactive) in test [9]. Besides, in test [2], the inhibition of aggregation was -20.2% (inactive). Further, the values for the nuclei count in [2] and in [3] were 111% and 137%, respectively. Moreover, the fluorescence slope in test [4] is -0.364 (inactive). Moreover, the NADPH fluorescence slope in test [5] was -6.9e-05 (inactive). In addition, in test [6], the slope is 0.00581 (inactive). For the same compound, in test [7], the outcome was inactive.
